Laboratory results reported in PMC8530978 (Bioorganic chemistry, 2021).

How the values were obtained:
[1] = tested on: NCI sixty human tumor cell line panel; test: NCI sixty human tumor cell line panel, single dose 10 μM; type: cell-based; details: Homo sapiens, read-out: Mean % growth at 10 μM
[2] = tested on: mitotic spindle of HeLaM cells; type: cell-based; details: compound 10 μM + MG132 + ZM447439 (DMSO+MG132+ZM447439 3%)
HeLaM cells [3] = test: Chromosome drops to determine mitotic index; type: cell-based; details: 10 μM, after release from thymidine block
Outline: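 HeLaM cells held in S phase with a single 2 mM thymidine block overnight, washed in PBS and released into test compound for about 9 h, then given ZM447439 for 90 min. Attached and floating cells were pooled, trypsinized, swollen in 0.075 M KCl (10 min, 37 °C), fixed in methanol:acetic acid 3:1 and dropped onto slides. DAPI stain. Mitotic index scored blinded over at least three experiments.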

[4] = tested on: acetylation of SMC3 in HeLaM cells; test: Western blot of SMC3 acetylation in HeLaM cells; type: cell-based; details: overnight treatment
Outline: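 Acetylated SMC3 detected by immunoblot with an anti-acetyl-SMC3 antibody, HRP-conjugated secondary antibody and enhanced chemiluminescence, imaged on film.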

HeLaM cells [5] = test: Flow cytometry cell cycle analysis; type: cell-based; details: for cells in G2/M: 48 hours, subG1 excluded (DMSO 10%); for subG1 population: 72 hr post treatment (DMSO 14%)
Outline: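 5 × 10^5 HeLaM cells plated, treated next day with test compound or DMSO for 24, 48 or 72 h. All cells (floating and attached) collected and fixed in 70% ethanol (final). […] 10 μg/ml, 30 min, 37 °C, then propidium iodide in PBS + 2% FBS. SubG1 gated; subG1 excluded before modeling live-cell cycle distribution.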

[6] = tested on: purified HDAC isoforms (HDAC1, 2, 3, 8 and HDAC6); test: Single concentration; type: biochemical; details: 100 μM, HDAC1, 2, 3, 8 and 6
Outline: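 Recombinant HDAC1, 2, 3, 6 or 8 (1 μL of enzyme stock at 3, 1, 30, 35 or 70 ng/μL respectively) in HDAC-Glo buffer, incubated 3 h at room temperature with test compound in DMSO. HDAC-Glo reagent then added; luminescence read every 3 min for 30 min. Peak signal corrected against a no-enzyme background and divided by the no-inhibitor signal to give % activity remaining.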

[7] = tested on: HeLaM cells expressing mcherry-α-tubulin; test: Spindle reassembly after recovery from cold shock; type: cell-based; details: 8 minutes post-rewarming, versus control
Outline: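 HeLaM clone stably expressing mCherry-α-tubulin, treated with test compound or DMSO for 30 min at 37 °C, chilled 30 min at 4 °C, then rewarmed at 37 °C. Fixed at 0, 4, 8 and 20 min after rewarming; wide-field fluorescence imaging. Four repeats, 10–30 cells per condition per experiment. Blinded 8-min images scored, and spindle outlines traced to quantify morphology.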

HCT 116 cells = test: MTS reduction assay, antiproliferative activity on HCT 116; type: cell-based; details: Homo sapiens, HCT-116, 96 h
Outline: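 HCT116 cells grown in McCoy's 5A with 10% FBS (37 °C, 5% CO2), seeded at 3 × 10^3/well in triplicate and left to adhere overnight. Exposed to test compound at 0.01–100 μM, or DMSO, for 96 h. MTS reagent added for 2 h at 37 °C; absorbance read at 490 nm. Curves of log(concentration) vs response fitted with a variable Hill slope.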

[8] = tested on: HDAC8-null and control HCT116 cells; test: Cytotoxicity in HDAC8-null versus control HCT116 cells; type: cell-based, human; details: 10 μM
[9] = tested on: histone H3 acetylation and tubulin acetylation in HCT116 cells; test: Western blot of histone H3 and tubulin acetylation in HCT116 cells; type: cell-based, human; details: HCT116, 24 h, IPEs up to highest concentration 25 μM
Outline: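 HCT116 cells (2 × 10^6 per T-25 flask) adhered overnight, then given test compound at 1, 10 or 25 μM, or DMSO, for 24 h. Lysed in RIPA; protein measured by BCA. Acetyl-histone H3 and acetyl-tubulin immunoblotted, detected with fluorescent secondary antibodies on an Odyssey scanner.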

[10] = target: tubulin heterodimers, purified from porcine brain (Sus scrofa, UniProt P02554); test: Turbidity-based tubulin polymerization assay; type: biochemical; details: for Vmax of tubulin polymerization: 37 °C, exponential phase (DMSO 10 mOD/min)
tubulin heterodimers, purified from porcine brain, sequence (P02554 whole entry): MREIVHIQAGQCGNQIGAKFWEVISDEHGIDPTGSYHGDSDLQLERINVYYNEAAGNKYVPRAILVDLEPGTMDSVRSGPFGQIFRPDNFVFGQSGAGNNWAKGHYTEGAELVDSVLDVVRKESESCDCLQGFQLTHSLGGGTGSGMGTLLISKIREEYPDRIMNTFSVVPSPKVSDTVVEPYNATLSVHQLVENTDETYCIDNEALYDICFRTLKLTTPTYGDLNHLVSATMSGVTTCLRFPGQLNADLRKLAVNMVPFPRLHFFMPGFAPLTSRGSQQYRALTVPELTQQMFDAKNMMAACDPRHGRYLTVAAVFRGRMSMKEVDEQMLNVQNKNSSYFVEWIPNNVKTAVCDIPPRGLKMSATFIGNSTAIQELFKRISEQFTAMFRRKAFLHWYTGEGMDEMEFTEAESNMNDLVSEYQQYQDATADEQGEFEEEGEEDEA
tubulin heterodimers, purified from porcine brain, sequence (P02550 whole entry partner): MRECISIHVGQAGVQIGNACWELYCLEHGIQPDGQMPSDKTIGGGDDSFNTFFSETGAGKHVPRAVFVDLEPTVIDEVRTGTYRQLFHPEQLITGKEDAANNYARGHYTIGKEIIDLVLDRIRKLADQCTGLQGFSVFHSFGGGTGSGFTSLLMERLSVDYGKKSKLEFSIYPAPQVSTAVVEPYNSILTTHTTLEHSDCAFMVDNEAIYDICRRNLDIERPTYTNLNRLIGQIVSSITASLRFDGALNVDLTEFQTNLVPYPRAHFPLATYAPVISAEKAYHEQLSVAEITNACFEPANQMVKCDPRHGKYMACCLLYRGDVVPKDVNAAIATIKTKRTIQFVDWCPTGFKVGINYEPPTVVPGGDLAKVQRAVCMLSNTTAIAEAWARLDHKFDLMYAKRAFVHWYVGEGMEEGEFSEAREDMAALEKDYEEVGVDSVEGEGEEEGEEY

HDAC1 = HDAC1 (Homo sapiens, UniProt Q13547); test: HDAC-Glo inhibitor testing with recombinant HDAC1; type: biochemical
HDAC1, sequence (Q13547 whole entry): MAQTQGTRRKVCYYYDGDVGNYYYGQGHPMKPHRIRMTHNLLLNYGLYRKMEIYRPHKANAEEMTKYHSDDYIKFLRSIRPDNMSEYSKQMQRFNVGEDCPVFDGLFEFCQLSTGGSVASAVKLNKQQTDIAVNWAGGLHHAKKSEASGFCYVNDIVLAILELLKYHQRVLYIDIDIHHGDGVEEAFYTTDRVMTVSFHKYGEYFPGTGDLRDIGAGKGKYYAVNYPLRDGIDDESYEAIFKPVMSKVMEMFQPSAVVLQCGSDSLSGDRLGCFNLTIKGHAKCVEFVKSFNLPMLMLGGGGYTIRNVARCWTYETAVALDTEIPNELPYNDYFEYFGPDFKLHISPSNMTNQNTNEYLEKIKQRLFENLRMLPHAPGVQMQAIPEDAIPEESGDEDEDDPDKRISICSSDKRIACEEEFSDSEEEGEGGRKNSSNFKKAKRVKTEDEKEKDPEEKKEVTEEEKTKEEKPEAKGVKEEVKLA

HDAC2 = HDAC2 (Homo sapiens, UniProt Q92769); test: HDAC-Glo inhibitor testing with recombinant HDAC2; type: biochemical
HDAC2, sequence (Q92769 whole entry): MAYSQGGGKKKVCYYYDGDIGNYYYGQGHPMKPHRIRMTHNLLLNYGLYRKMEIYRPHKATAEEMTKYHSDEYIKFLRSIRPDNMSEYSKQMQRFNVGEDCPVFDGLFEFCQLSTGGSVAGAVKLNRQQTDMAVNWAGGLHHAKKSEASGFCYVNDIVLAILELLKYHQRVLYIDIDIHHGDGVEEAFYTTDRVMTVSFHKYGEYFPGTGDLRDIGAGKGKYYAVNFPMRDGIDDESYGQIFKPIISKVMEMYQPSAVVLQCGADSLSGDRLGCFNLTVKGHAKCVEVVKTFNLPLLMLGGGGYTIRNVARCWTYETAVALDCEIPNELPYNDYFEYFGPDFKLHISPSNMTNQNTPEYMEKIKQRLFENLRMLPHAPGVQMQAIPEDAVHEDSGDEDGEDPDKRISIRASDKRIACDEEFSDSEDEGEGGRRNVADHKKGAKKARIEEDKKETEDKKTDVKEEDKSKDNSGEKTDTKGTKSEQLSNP

HDAC6 = target: T1, HDAC6 (Homo sapiens, UniProt Q9UBN7); test: HDAC-Glo inhibitor testing with recombinant HDAC6; type: biochemical
T1 sequence (Q9UBN7 1-1215): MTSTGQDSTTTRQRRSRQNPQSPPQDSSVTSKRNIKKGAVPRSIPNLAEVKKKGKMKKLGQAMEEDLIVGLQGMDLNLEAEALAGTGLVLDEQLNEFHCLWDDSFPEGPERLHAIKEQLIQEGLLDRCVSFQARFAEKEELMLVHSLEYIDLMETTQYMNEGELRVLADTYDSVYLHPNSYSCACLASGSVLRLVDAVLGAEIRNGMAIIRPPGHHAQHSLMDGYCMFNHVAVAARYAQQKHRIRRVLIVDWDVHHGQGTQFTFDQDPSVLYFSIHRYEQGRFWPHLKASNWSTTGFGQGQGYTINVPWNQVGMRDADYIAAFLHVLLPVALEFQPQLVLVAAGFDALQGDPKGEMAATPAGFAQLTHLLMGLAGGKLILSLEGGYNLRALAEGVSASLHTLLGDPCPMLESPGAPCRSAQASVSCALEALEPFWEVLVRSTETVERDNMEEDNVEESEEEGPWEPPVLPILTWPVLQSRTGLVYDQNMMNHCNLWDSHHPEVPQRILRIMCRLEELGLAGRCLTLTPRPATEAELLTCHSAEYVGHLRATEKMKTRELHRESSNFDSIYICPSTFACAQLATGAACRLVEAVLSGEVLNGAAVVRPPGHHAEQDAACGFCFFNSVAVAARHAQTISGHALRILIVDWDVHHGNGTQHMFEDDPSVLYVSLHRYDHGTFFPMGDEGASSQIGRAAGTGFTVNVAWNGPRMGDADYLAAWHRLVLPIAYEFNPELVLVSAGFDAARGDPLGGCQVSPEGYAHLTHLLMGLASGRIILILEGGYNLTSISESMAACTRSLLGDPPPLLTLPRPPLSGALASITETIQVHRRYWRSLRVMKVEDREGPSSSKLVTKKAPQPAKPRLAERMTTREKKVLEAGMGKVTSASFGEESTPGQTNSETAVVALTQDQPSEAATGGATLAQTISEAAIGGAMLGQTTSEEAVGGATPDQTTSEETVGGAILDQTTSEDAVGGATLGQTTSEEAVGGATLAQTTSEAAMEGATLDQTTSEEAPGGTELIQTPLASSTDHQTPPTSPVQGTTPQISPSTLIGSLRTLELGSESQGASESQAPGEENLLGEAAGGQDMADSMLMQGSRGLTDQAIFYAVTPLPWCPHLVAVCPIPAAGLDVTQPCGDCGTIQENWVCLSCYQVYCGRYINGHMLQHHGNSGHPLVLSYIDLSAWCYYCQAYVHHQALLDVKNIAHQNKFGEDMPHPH

HeLaM cells [11] = test: Phase contrast time lapse microscopy, mitotic duration; type: cell-based; details: asynchronous HeLaM cells, images every 12 min

GI50 (HCT 116 cells) | Vmax of tubulin polymerization ([10]; 10 μM compound) | Vmax of tubulin polymerization ([10]; 50 μM compound) | microtubule depolymerization upon cooling ([10]; 50 μM, cooling to ~15°C) | IC50 (HDAC1) | IC50 (HDAC2) | IC50 (HDAC6) | SMILES | activity at 10 µM [1] | spindle collapse [2] | mitotic arrest (mitotic index) (HeLaM cells [3]) | SMC3 acetylation [4] | cells in G2/M (HeLaM cells [5]) | subG1 population (HeLaM cells [5]) | activity remaining, each HDAC isoform [6] | abnormal spindles [7] | cell killing of parental and HDAC8-null cells [8] | global histone H3 acetylation and tubulin acetylation [9] | mitotic duration / mitotic arrest (HeLaM cells [11])
6.95 µM | 5.5 mOD/min | 4.5 mOD/min | Depolymerization was accelerated |  |  |  | O=C(Cc1ccc(/C=C/C(=O)c2ncc[nH]2)cc1)Nc1ccc(F)cc1 [IPE-7, (E)-2-(4-(3-(1H-Imidazol-2-yl)-3-oxoprop-1-en-1-yl)phenyl)-N-(4-fluorophenyl)acetamide] | 27.5% | 97% | arrested cells in mitosis | no effect on SMC3 acetylation | 36% | 58% | 20–80% | significantly more abnormal spindles | both parental and HDAC8-null cells were killed | no increase in global histone acetylation or tubulin acetylation | 
5.14 µM |  |  |  | > 100 µM | > 100 µM | > 100 µM | O=C(Cc1ccc(/C=C/C(=O)c2ncc[nH]2)cc1)Nc1ccc(Cl)cc1 [IPE-8, (E)-2-(-4(3-(1H-imidazol-2-yl)-3-oxoprop-1-en-1-yl)phenyl)-N-(4-chlorophenyl)acetamide] | 21.1% |  |  | no effect on SMC3 acetylation | 33% | 59% | 20–80% |  |  |  | 
 |  |  |  |  |  |  | COc1ccc(Cn2ccc3ccc(C(=O)NO)cc32)cc1 [PCI34051, reference compound] |  | did not produce the same aberrant spindle |  | an increase in SMC3 acetylation |  |  |  |  |  |  | 1.5 h
